test system: not listed separately; assay: Antiinflammatory activity in mouse RAW264.7 cells assessed as inhibition of LPS-induced nitric oxide production at 100 uM after 24 hrs by Griess assay relative to control; assay type: functional; conditions: RAW264.7, 24 h
Summary of the method: (§1)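 RAW264.7 cells (5 × 10^5/mL) pre-treated with samples at 100, 50, 10 or 1 µM, then LPS (100 ng/mL) for 24 h. Nitrite in medium measured by mixing with equal volume Griess reagent (1% sulfanilamide in 5% H3PO4, 0.1% N-naphthyl-ethylenediamine), 10 min at 37 °C, absorbance 540 nm; quantified against NaNO2 standard curve; minocycline as positive control.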

SMILES | inhibition at 100 µM [%]
COc1cc([C@@H](O)[C@@H](CO)Oc2c(OC)cc([C@@H](O)[C@H](O)CO)cc2OC)ccc1O | 2.7
COc1cc([C@H](O)[C@@H](CO)Oc2ccc([C@@H](O)[C@@H](CO)c3ccc(O)c(OC)c3)cc2OC)ccc1O | 68.9
CCO[C@H](c1ccc(O[C@@H](CO)[C@@H](O)c2ccc(O)c(OC)c2)c(OC)c1)[C@@H](CO)c1ccc(O)c(OC)c1 | 62.6

test system: not listed separately; assay: Antioxidant activity assessed as ferric ion reducing activity by measuring Fe2+ levels using fe3+-TPTZ at 750 ug/ml after 30 mins by FRAP assay; assay type: functional; conditions: not given
Summary of the method: (§2)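 FRAP reagent: 300 mM acetate buffer pH 3.6, 10 mM TPTZ in 40 mM HCl, 20 mM FeCl3. Sample (3000, 1500, 750, 375 µg/mL solutions) mixed with reagent, 30 min at 37 °C, absorbance 593 nm. Values expressed as µM Fe2+ from FeSO4 calibration curve (5–450 µM).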

SMILES | Activity [µmol/L]
COc1cc([C@@H](O)[C@@H](CO)Oc2c(OC)cc([C@@H](O)[C@H](O)CO)cc2OC)ccc1O | 60
COc1cc([C@H](O)[C@@H](CO)Oc2ccc([C@@H](O)[C@@H](CO)c3ccc(O)c(OC)c3)cc2OC)ccc1O | 42.2
CCO[C@H](c1ccc(O[C@@H](CO)[C@@H](O)c2ccc(O)c(OC)c2)c(OC)c1)[C@@H](CO)c1ccc(O)c(OC)c1 | 62.7

test system: not listed separately; assay: Antioxidant activity assessed as DPPH radical scavenging activity incubated in dark for 30 mins; assay type: functional; conditions: not given
Summary of the method: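 Samples (0.4 mM stock, 5–40 µL series) and DPPH (2 mM stock, 20 µL) in ethanol, made to 200 µL with ethanol; incubated 30 min in dark at 37 °C; absorbance at 517 nm. Ethanol replaced sample as blank.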

SMILES | IC50 [µM]
COc1cc([C@@H](O)[C@@H](CO)Oc2c(OC)cc([C@@H](O)[C@H](O)CO)cc2OC)ccc1O | 138
COc1cc([C@H](O)[C@@H](CO)Oc2ccc([C@@H](O)[C@@H](CO)c3ccc(O)c(OC)c3)cc2OC)ccc1O | 68.6
CCO[C@H](c1ccc(O[C@@H](CO)[C@@H](O)c2ccc(O)c(OC)c2)c(OC)c1)[C@@H](CO)c1ccc(O)c(OC)c1 | 79.6

test system: not listed separately; assay: Antiinflammatory activity in mouse RAW264.7 cells assessed as inhibition of LPS-induced nitric oxide production after 24 hrs by Griess assay; assay type: functional, cell-based; conditions: RAW264.7, 24 h; summary of the method: as §1

SMILES | IC50 [µM]
COc1cc([C@@H](O)[C@@H](CO)Oc2c(OC)cc([C@@H](O)[C@H](O)CO)cc2OC)ccc1O | > 100
COc1cc([C@H](O)[C@@H](CO)Oc2ccc([C@@H](O)[C@@H](CO)c3ccc(O)c(OC)c3)cc2OC)ccc1O | 50.5
CCO[C@H](c1ccc(O[C@@H](CO)[C@@H](O)c2ccc(O)c(OC)c2)c(OC)c1)[C@@H](CO)c1ccc(O)c(OC)c1 | 66.4

test system: not listed separately; assay: Antiinflammatory activity in mouse RAW264.7 cells assessed as inhibition of LPS-induced TNFalpha production at 100 uM after 24 hrs by ELISA relative to control; assay type: functional; conditions: RAW264.7, 24 h
Summary of the method: (§3)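 RAW264.7 cells plated at 5 × 10^5/mL, pre-treated with samples at 100, 50, 10 or 1 µM, then stimulated with LPS (100 ng/mL) for 24 h. TNF-α in the medium measured by ELISA kit per manufacturer's instructions and quantified from a standard curve; silybin as positive control.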

SMILES | inhibition at 100 µM [%]
COc1cc([C@@H](O)[C@@H](CO)Oc2c(OC)cc([C@@H](O)[C@H](O)CO)cc2OC)ccc1O | 45.8
COc1cc([C@H](O)[C@@H](CO)Oc2ccc([C@@H](O)[C@@H](CO)c3ccc(O)c(OC)c3)cc2OC)ccc1O | 32.1
CCO[C@H](c1ccc(O[C@@H](CO)[C@@H](O)c2ccc(O)c(OC)c2)c(OC)c1)[C@@H](CO)c1ccc(O)c(OC)c1 | 29.2

species on record: Mus musculus; assay: Cytotoxicity against mouse RAW264.7 cells assessed as effect on cell viability at 100 uM preincubated for 1 hr followed by LPS stimulation measured after 24 hrs by MTT assay; assay type: toxicity, cell-based; conditions: raw264.7, 24 h
Summary of the method: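 RAW264.7 cells in DMEM with 10% FBS and penicillin/streptomycin at 37 °C, 5% CO2, seeded 5 × 10^5 cells/well; treated with samples (100 µM) 1 h, then LPS (100 ng/mL) 24 h. MTT (0.25 mg/mL) added for 4 h; formazan read at 540 nm; untreated cells as control.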

SMILES | Activity
COc1cc([C@@H](O)[C@@H](CO)Oc2c(OC)cc([C@@H](O)[C@H](O)CO)cc2OC)ccc1O | Non-Toxic
COc1cc([C@H](O)[C@@H](CO)Oc2ccc([C@@H](O)[C@@H](CO)c3ccc(O)c(OC)c3)cc2OC)ccc1O | Non-Toxic
CCO[C@H](c1ccc(O[C@@H](CO)[C@@H](O)c2ccc(O)c(OC)c2)c(OC)c1)[C@@H](CO)c1ccc(O)c(OC)c1 | Non-Toxic

test system: not listed separately; assay: Antioxidant activity assessed as ferric ion reducing activity by measuring Fe2+ levels using fe3+-TPTZ at 375 ug/ml after 30 mins by FRAP assay; assay type: functional; conditions: not given; summary of the method: as §2

SMILES | Activity [µmol/L]
COc1cc([C@@H](O)[C@@H](CO)Oc2c(OC)cc([C@@H](O)[C@H](O)CO)cc2OC)ccc1O | 37.1
COc1cc([C@H](O)[C@@H](CO)Oc2ccc([C@@H](O)[C@@H](CO)c3ccc(O)c(OC)c3)cc2OC)ccc1O | 29.1
CCO[C@H](c1ccc(O[C@@H](CO)[C@@H](O)c2ccc(O)c(OC)c2)c(OC)c1)[C@@H](CO)c1ccc(O)c(OC)c1 | 38.6

test system: not listed separately; assay: Antiinflammatory activity in mouse RAW264.7 cells assessed as inhibition of LPS-induced TNFalpha production at 10 uM after 24 hrs by ELISA relative to control; assay type: functional; conditions: RAW264.7, 24 h; summary of the method: as §3

SMILES | inhibition at 10 µM [%]
COc1cc([C@@H](O)[C@@H](CO)Oc2c(OC)cc([C@@H](O)[C@H](O)CO)cc2OC)ccc1O | 14.1
COc1cc([C@H](O)[C@@H](CO)Oc2ccc([C@@H](O)[C@@H](CO)c3ccc(O)c(OC)c3)cc2OC)ccc1O | 4.1
CCO[C@H](c1ccc(O[C@@H](CO)[C@@H](O)c2ccc(O)c(OC)c2)c(OC)c1)[C@@H](CO)c1ccc(O)c(OC)c1 | 3.1

test system: not listed separately; assay: Antiinflammatory activity in mouse RAW264.7 cells assessed as inhibition of LPS-induced nitric oxide production at 50 uM after 24 hrs by Griess assay relative to control; assay type: functional; conditions: RAW264.7, 24 h; summary of the method: as §1

SMILES | inhibition at 50 µM [%]
COc1cc([C@@H](O)[C@@H](CO)Oc2c(OC)cc([C@@H](O)[C@H](O)CO)cc2OC)ccc1O | 1.1
COc1cc([C@H](O)[C@@H](CO)Oc2ccc([C@@H](O)[C@@H](CO)c3ccc(O)c(OC)c3)cc2OC)ccc1O | 49.2
CCO[C@H](c1ccc(O[C@@H](CO)[C@@H](O)c2ccc(O)c(OC)c2)c(OC)c1)[C@@H](CO)c1ccc(O)c(OC)c1 | 40.2

test system: not listed separately; assay: Antioxidant activity assessed as ferric ion reducing activity by measuring Fe2+ levels using fe3+-TPTZ at 3000 ug/ml after 30 mins by FRAP assay; assay type: functional; conditions: not given; summary of the method: as §2

SMILES | Activity [µmol/L]
COc1cc([C@@H](O)[C@@H](CO)Oc2c(OC)cc([C@@H](O)[C@H](O)CO)cc2OC)ccc1O | 127
COc1cc([C@H](O)[C@@H](CO)Oc2ccc([C@@H](O)[C@@H](CO)c3ccc(O)c(OC)c3)cc2OC)ccc1O | 132
CCO[C@H](c1ccc(O[C@@H](CO)[C@@H](O)c2ccc(O)c(OC)c2)c(OC)c1)[C@@H](CO)c1ccc(O)c(OC)c1 | 134

test system: not listed separately; assay: Antiinflammatory activity in mouse RAW264.7 cells assessed as inhibition of LPS-induced TNFalpha production at 50 uM after 24 hrs by ELISA relative to control; assay type: functional; conditions: RAW264.7, 24 h; summary of the method: as §3

SMILES | inhibition at 50 µM [%]
COc1cc([C@@H](O)[C@@H](CO)Oc2c(OC)cc([C@@H](O)[C@H](O)CO)cc2OC)ccc1O | 23.2
COc1cc([C@H](O)[C@@H](CO)Oc2ccc([C@@H](O)[C@@H](CO)c3ccc(O)c(OC)c3)cc2OC)ccc1O | 15.1
CCO[C@H](c1ccc(O[C@@H](CO)[C@@H](O)c2ccc(O)c(OC)c2)c(OC)c1)[C@@H](CO)c1ccc(O)c(OC)c1 | 11.4

test system: not listed separately; assay: Antiinflammatory activity in mouse RAW264.7 cells assessed as inhibition of LPS-induced TNFalpha production after 24 hrs by ELISA; assay type: functional, cell-based; conditions: RAW264.7, 24 h; summary of the method: as §3

SMILES | IC50 [µM]
COc1cc([C@@H](O)[C@@H](CO)Oc2c(OC)cc([C@@H](O)[C@H](O)CO)cc2OC)ccc1O | > 100
COc1cc([C@H](O)[C@@H](CO)Oc2ccc([C@@H](O)[C@@H](CO)c3ccc(O)c(OC)c3)cc2OC)ccc1O | > 100
CCO[C@H](c1ccc(O[C@@H](CO)[C@@H](O)c2ccc(O)c(OC)c2)c(OC)c1)[C@@H](CO)c1ccc(O)c(OC)c1 | > 100

test system: not listed separately; assay: Antiinflammatory activity in mouse RAW264.7 cells assessed as inhibition of LPS-induced nitric oxide production at 10 uM after 24 hrs by Griess assay relative to control; assay type: functional; conditions: RAW264.7, 24 h; summary of the method: as §1

SMILES | inhibition at 10 µM [%]
COc1cc([C@@H](O)[C@@H](CO)Oc2c(OC)cc([C@@H](O)[C@H](O)CO)cc2OC)ccc1O | -1.8
COc1cc([C@H](O)[C@@H](CO)Oc2ccc([C@@H](O)[C@@H](CO)c3ccc(O)c(OC)c3)cc2OC)ccc1O | 14.3
CCO[C@H](c1ccc(O[C@@H](CO)[C@@H](O)c2ccc(O)c(OC)c2)c(OC)c1)[C@@H](CO)c1ccc(O)c(OC)c1 | 18.2

test system: not listed separately; assay: Antioxidant activity assessed as ABTS radical scavenging activity after 30 mins; assay type: functional; conditions: not given
Summary of the method: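 ABTS radical generated by 7 mM ABTS plus 2.4 mM potassium persulfate, 12 h dark at room temperature, diluted in ethanol to OD 0.700 at 734 nm. Samples at several concentrations mixed with ABTS+ solution, 30 min at 37 °C, read at 734 nm; ethanol blank; percent scavenging calculated relative to blank.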

SMILES | IC50 [µM]
COc1cc([C@@H](O)[C@@H](CO)Oc2c(OC)cc([C@@H](O)[C@H](O)CO)cc2OC)ccc1O | 11.8
COc1cc([C@H](O)[C@@H](CO)Oc2ccc([C@@H](O)[C@@H](CO)c3ccc(O)c(OC)c3)cc2OC)ccc1O | 4.4
CCO[C@H](c1ccc(O[C@@H](CO)[C@@H](O)c2ccc(O)c(OC)c2)c(OC)c1)[C@@H](CO)c1ccc(O)c(OC)c1 | 7.1

test system: not listed separately; assay: Antiinflammatory activity in mouse RAW264.7 cells assessed as inhibition of LPS-induced TNFalpha production at 1 uM after 24 hrs by ELISA relative to control; assay type: functional; conditions: RAW264.7, 24 h; summary of the method: as §3

SMILES | inhibition at 1 µM [%]
COc1cc([C@@H](O)[C@@H](CO)Oc2c(OC)cc([C@@H](O)[C@H](O)CO)cc2OC)ccc1O | 2.3
COc1cc([C@H](O)[C@@H](CO)Oc2ccc([C@@H](O)[C@@H](CO)c3ccc(O)c(OC)c3)cc2OC)ccc1O | 2.2
CCO[C@H](c1ccc(O[C@@H](CO)[C@@H](O)c2ccc(O)c(OC)c2)c(OC)c1)[C@@H](CO)c1ccc(O)c(OC)c1 | -2.2

test system: not listed separately; assay: Antioxidant activity assessed as ferric ion reducing activity by measuring Fe2+ levels using fe3+-TPTZ at 1500 ug/ml after 30 mins by FRAP assay; assay type: functional; conditions: not given; summary of the method: as §2

SMILES | Activity [µmol/L]
COc1cc([C@@H](O)[C@@H](CO)Oc2c(OC)cc([C@@H](O)[C@H](O)CO)cc2OC)ccc1O | 89.1
COc1cc([C@H](O)[C@@H](CO)Oc2ccc([C@@H](O)[C@@H](CO)c3ccc(O)c(OC)c3)cc2OC)ccc1O | 89.9
CCO[C@H](c1ccc(O[C@@H](CO)[C@@H](O)c2ccc(O)c(OC)c2)c(OC)c1)[C@@H](CO)c1ccc(O)c(OC)c1 | 96.8

test system: not listed separately; assay: Antiinflammatory activity in mouse RAW264.7 cells assessed as inhibition of LPS-induced nitric oxide production at 1 uM after 24 hrs by Griess assay relative to control; assay type: functional; conditions: RAW264.7, 24 h; summary of the method: as §1

SMILES | inhibition at 1 µM [%]
COc1cc([C@@H](O)[C@@H](CO)Oc2c(OC)cc([C@@H](O)[C@H](O)CO)cc2OC)ccc1O | -3.1
COc1cc([C@H](O)[C@@H](CO)Oc2ccc([C@@H](O)[C@@H](CO)c3ccc(O)c(OC)c3)cc2OC)ccc1O | 2.6
CCO[C@H](c1ccc(O[C@@H](CO)[C@@H](O)c2ccc(O)c(OC)c2)c(OC)c1)[C@@H](CO)c1ccc(O)c(OC)c1 | 4.7
